Measurements gathered from unrelated publications.
pIC50: −log10 of the molar value.
Read-out: cell growth or viability

For `COc1cc2ncnc(Nc3ccc4c(c3)/C(=C/c3ccccc3)C(=O)N4C)c2cc1OC`, the pIC50 was 4.82 (H22; MTT).
`CCN1[C@@H](C(=O)NC23CCC(C(=O)O)(CC2)CC3)[C@H](c2cccc(Cl)c2F)[C@]2(C(=O)Nc3cc(Cl)ccc32)C12CCCCC2` gave a pIC50 of under 6.00 (U2OS; resazurin; 72 h).
With `CN1CCC(NC(=O)c2ccc(-c3cc(C4CC4)c4oc5c(c4c3)CCN(C(=O)/C=C/c3ccc(N)nc3)C5)nn2)C(F)(F)C1` (stereo not drawn) the pIC50 was 5.46 (U2OS; CCK-8; 72 h).
With `O=c1c(C=NNC(=S)Nc2ccccc2)coc2ccccc12` the pIC50 was under 4.00 (HeLa; MTT; 24 h).
`Cc1nc(Nc2ccc3c(c2)/C(=C/c2ccccc2)C(=O)N3C)c2ccccc2n1` has a pIC50 of 5.27 (H22; MTT).
The pIC50 of `Cc1noc2c1-c1ccccc1C(c1ccc(Cl)cc1)=N[C@H]2CC(N)=O` is reported as 6.12 (NB-4; ATP luminescence; 72 h).
For `Cc1nc(NC(=O)N2CCC[C@H]2C(N)=O)sc1-c1ccnc(C(C)(C)C(F)(F)F)c1`, the pIC50 was 4.59 (H22; MTT).
`COc1cc2c3c(n(CCCn4ccnc4)c(=O)c2cc1OC)-c1nc2c(cc1C3=O)OCO2` gave a pIC50 of 6.63 (L-363; MTS; 72 h).
The pIC50 of `C=C(F)C(=O)N1CCN(c2nc(OC[C@@H]3CCCN3C)nc3c2CCN(c2cccc4cccc(Cl)c24)C3)C[C@@H]1CC#N` is reported as 6.17 (NCI-H1792; ATP luminescence).
`Nc1ccc(/C=C/C(=O)N2CCc3c(oc4c(-c5ccc(F)cc5)cc(-c5ncc(C(=O)N6CCC(F)(F)CC6)cn5)cc34)C2)cn1` gave a pIC50 of 5.24 (U2OS; CCK-8; 72 h).
With `CCNCCCn1c2c(c3cc(OC)c(OC)cc3c1=O)C(=O)c1cc3c(nc1-2)OCO3` the pIC50 was 7.02 (L-363; MTS; 72 h).
With `Nc1ccc(/C=C/C(=O)N2CCc3c(oc4c(-c5ccc(F)cc5)cc(-c5ccc(C(=O)N6CCC(F)(F)CC6)cc5F)cc34)C2)cn1` the pIC50 was under 5.00 (U2OS; CCK-8; 72 h).
With `Cc1nc(Nc2ccc3c(c2)/C(=C/c2ccccc2)C(=O)N3Cc2ccccc2)c2ccccc2n1` the pIC50 was 5.97 (H22; MTT).
With `Nc1ccc(/C=C/C(=O)N2CCc3c(oc4c(-c5ccc(F)cc5)cc(-c5cnc(C(=O)N6CCC(F)(F)CC6)nc5)cc34)C2)cn1` the pIC50 was 6.02 (U2OS; CCK-8; 72 h).
The pIC50 of `N[C@H]1CC[C@H](N[C@@H]2C[C@H]2c2ccccc2)CC1` is reported as 3.46 (U2OS; resazurin).
